As a reminder, the IC50 is the concentration that inhibits the measured activity by half. Low values mean inhibition by little substance, high ones a need for much substance.

The target in test [1] is T1, Prostaglandin G/H synthase 1 (Ovis aries) (UniProt P05979).
T1 sequence (whole entry): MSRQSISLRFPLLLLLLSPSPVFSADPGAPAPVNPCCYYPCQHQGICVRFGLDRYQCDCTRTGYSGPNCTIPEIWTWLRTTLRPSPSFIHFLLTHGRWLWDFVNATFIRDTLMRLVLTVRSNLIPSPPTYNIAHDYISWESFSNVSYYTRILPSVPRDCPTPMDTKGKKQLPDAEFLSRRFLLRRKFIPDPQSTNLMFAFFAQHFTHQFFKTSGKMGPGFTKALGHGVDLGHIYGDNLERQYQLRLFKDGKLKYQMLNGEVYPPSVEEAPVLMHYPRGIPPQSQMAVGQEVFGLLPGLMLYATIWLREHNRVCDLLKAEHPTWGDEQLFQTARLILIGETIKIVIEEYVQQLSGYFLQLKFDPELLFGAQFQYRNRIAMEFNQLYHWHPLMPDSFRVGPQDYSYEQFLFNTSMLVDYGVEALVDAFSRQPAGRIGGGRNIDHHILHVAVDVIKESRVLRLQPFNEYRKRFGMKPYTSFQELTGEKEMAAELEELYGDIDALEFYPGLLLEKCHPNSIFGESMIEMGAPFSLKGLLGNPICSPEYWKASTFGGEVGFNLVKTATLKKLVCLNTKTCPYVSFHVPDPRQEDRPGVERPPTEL
Description: Inhibition of ovine COX1 using arachidonic acid as substrate at 10^-8 to 10^-5 M incubated for 10 mins prior to substrate addition measured after 2 mins by spectrophotometry. In a few lines: (§1)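 Human recombinant COX-2 or ovine COX-1 with heme in reaction buffer, preincubated with inhibitor 10 min at 37 °C. Arachidonic acid then added for 2 min, stopped with 1 M HCl, followed by stannous chloride. Prostaglandin measured by AChE-tracer EIA, 18 h at room temperature, Ellman's development, absorbance at 420 nm. Boiled enzyme as background. Duplicates; IC50 from % inhibition versus concentration plot.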

Test [2] has as its target T2, Prostaglandin G/H synthase 2 (Homo sapiens) (UniProt P35354).
T2 sequence (whole entry): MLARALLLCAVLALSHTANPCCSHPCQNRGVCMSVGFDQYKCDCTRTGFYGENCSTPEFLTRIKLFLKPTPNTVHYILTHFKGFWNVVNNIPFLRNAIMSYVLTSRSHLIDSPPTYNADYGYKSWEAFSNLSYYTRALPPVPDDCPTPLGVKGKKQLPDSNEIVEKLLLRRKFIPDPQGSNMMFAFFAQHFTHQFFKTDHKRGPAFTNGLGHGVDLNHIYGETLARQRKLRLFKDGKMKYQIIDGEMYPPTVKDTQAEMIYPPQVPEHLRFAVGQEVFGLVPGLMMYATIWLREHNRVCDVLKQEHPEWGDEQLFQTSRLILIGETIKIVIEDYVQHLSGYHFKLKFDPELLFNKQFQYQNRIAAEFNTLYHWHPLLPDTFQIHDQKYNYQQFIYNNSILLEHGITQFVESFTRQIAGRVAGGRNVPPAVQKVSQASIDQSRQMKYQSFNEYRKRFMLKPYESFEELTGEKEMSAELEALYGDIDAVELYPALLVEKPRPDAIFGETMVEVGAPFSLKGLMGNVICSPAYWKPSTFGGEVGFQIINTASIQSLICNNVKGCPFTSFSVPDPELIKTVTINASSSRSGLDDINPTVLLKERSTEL
Description: Inhibition of human recombinant COX2 using arachidonic acid as substrate at 10^-8 to 10^-5 M incubated for 10 mins prior to substrate addition measured after 2 mins by spectrophotometry. The essentials: as §1

Test [3] has as its system Mus musculus. Nature of the test: Antinociceptive activity in Swiss albino mouse assessed as reduction in capsaicin-induced paw licking at 10 mg/kg, ip administered 30 mins prior to capsaicin-challenge. The class given is functional, organism-based. Set-up: dose 10 mg/kg. The essentials:
(§2)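 Swiss albino mice (25–35 g) of either sex, acclimatized at least 1 h, each used once; groups of 6. Treatments given ip 30 min before intraplantar capsaicin (1.6 µg in 20 µL) into right hind paw; saline (0.5 mL) control, diclofenac 25 mg/kg reference, test doses 5 or 10 mg/kg. Time spent paw licking and twitching recorded over 10 min per animal.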

Test [4] has as its system Mus musculus. Nature of the test: Antinociceptive activity in Swiss albino mouse assessed as reduction in capsaicin-induced paw licking at 5 mg/kg, ip administered 30 mins prior to capsaicin-challenge. The class given is functional, organism-based. Further details: dose 5 mg/kg. In a few lines:
as §2

Test [5] deals with T3, Prostaglandin G/H synthase 1 (Ovis aries, UniProt P05979).
T3 sequence (P05979 whole entry): T1 sequence (whole entry)
Description: Inhibition of ovine COX1 using arachidonic acid as substrate incubated for 10 mins prior to substrate addition measured after 2 mins by spectrophotometry. In a few lines: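 Ovine COX-1 with heme, preincubated 10 min at 37 °C with inhibitor at 10^-3 to 10^-6 M. Arachidonic acid reaction for 2 min, stopped with 1 M HCl, then stannous chloride. Prostaglandin quantified by competitive EIA with AChE tracer, Ellman's reagent read at 420 nm. Heat-inactivated enzyme for background. Run in duplicate; IC50 fitted from % inhibition against concentration.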

For test [6], the system named is Mus musculus. Description: Antinociceptive activity in Swiss albino mouse assessed as reduction in capsaicin-induced paw licking at 25 mg/kg, ip administered 30 mins prior to capsaicin-challenge. The test is classed as functional, organism-based. Further details: dose 25 mg/kg. The essentials:
as §2

Calls of active or inactive are those of the source. The rule behind the calls is not given here.

Consider `O=C1/C(=C\c2cn(CCCCOc3cc(O)c4c(=O)cc(-c5ccccc5)oc4c3)c3ccccc23)c2ccccc2N1c1c(Cl)cccc1Cl`, for which the inhibition entry in test [1] and in test [2] was “inactive” throughout.
On to `O=C1Nc2ccccc2/C1=C/c1cn(CCCOc2cc(O)c3c(=O)cc(-c4ccccc4)oc3c2)c2ccccc12`, for which the outcome in the test on Mus musculus [3] and with Mus musculus [4] was inactive. Moreover, the IC50 in test [5] is 102 µM.
For the compound `O=C(O)Cc1ccccc1Nc1c(Cl)cccc1Cl`, the result with Mus musculus [6] was Active.
Consider `O=C1/C(=C\c2cn(CCCOc3cc(O)c4c(=O)cc(-c5ccccc5)oc4c3)c3ccccc23)c2ccccc2N1c1c(Cl)cccc1Cl`, for which the result in the test on Mus musculus [3] and with Mus musculus [4] was Active. Also, half-maximal inhibition in test [5] (IC50) was put at 115 µM.
As for `CC1=NN(c2cccc(Cl)c2)C(=O)/C1=C\c1cn(CCCCOc2cc(O)c3c(=O)cc(-c4ccccc4)oc3c2)c2ccccc12`, the outcome with Mus musculus [3] and in the test with Mus musculus [4] was Active. In test [5], this compound displayed an IC50 of 90 µM.
In the case of `CC1=NN(c2cccc(Cl)c2)C(=O)/C1=C\c1cn(CCCOc2cc(O)c3c(=O)cc(-c4ccccc4)oc3c2)c2ccccc12`, the outcome in the test on Mus musculus [3] was Active. In addition, in the test with Mus musculus [4], the outcome was inactive. This compound also returned an IC50 in test [5] of 118 µM.
For `O=C1Nc2ccccc2/C1=C/c1cn(CCCCOc2cc(O)c3c(=O)cc(-c4ccccc4)oc3c2)c2ccccc12`, the inhibition result in test [1] and in test [2] was “inactive” each time.
In test [5], `O=c1cc(-c2ccccc2)oc2cc(O)cc(O)c12` [CHRYSIN] returned an IC50 of 39.3 µM. In other words, the double-digit micromolar range.

The record behind these values is ChEMBL document CHEMBL3098023, “Rationally designed hybrid molecules with appreciable COX-2 inhibitory and anti-nociceptive activities” (Bioorg Med Chem Lett, 2014).
